The source of these data is ChEMBL document CHEMBL1154726, “Exploring the effect of 2,3,4-trimethoxy-phenyl moiety as a component of indolephenstatins” (Eur J Med Chem, 2010).

Broadly, the inhibition is the share of the control response that was lost under treatment. Low values mean little suppression, high ones strong suppression. The IC50 is the point on the concentration scale where inhibition reaches its midpoint.

The species named for test [1] is Bos taurus. Briefly: Inhibition of calf brain tubulin polymerization at 30 uM after 20 mins. Put shortly: (§1)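 Single-concentration screen of tubulin assembly using calf brain MTP at 1.0 mg/mL in 0.1 M MES, 1 mM EGTA, 1 mM MgCl2, 1 mM β-ME, 1.5 mM GTP, pH 6.7, 4% DMSO, with a no-ligand control. Samples were preincubated 30 min at 20 °C and 10 min on ice, then warmed from 4 °C to 37 °C. Percent inhibition of the turbidity increase was taken after 20 min.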

The next test deals with HeLa. Put plainly: Cytotoxicity against human HeLa cells after 72 hrs by XTT assay. Format: functional, cell-based.
A further test deals with HL-60. Briefly: Cytotoxicity against human HL60 cells after 72 hrs by XTT assay. It is filed as functional, cell-based. To be noted: HL-60, 72 h. Put shortly: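 XTT proliferation assay. Adherent cells were seeded and left 24 h at 37 °C in humidified 5% CO2/95% air to attach. HL-60 cells were seeded at 3 × 10³ cells/well. Cells were exposed to a range of compound concentrations for 72 h under the same atmosphere, then incubated a further 4 h. Formazan was read at 490 nm against a 655 nm reference. IC50 is the concentration giving 50% inhibition of proliferation.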
(Tetrazolium dyes change colour on reduction, which living cells bring about.)

The test system of another test is A549. Put plainly: Cytotoxicity against human A549 cells after 72 hrs by XTT assay. Format: functional, cell-based. To be noted: A549, 72 h.
For the next test, the system named is HT-29. Put plainly: Cytotoxicity against human HT-29 cells after 72 hrs by XTT assay. It is filed as functional, cell-based. To be noted: HT-29, 72 h.
For test [2], the species on record is Bos taurus. Briefly: Inhibition of calf brain tubulin polymerization at 20 uM after 20 mins. Put shortly: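 Single-concentration screen of tubulin assembly using calf brain MTP at 1.0 mg/mL in 0.1 M MES, 1 mM EGTA, 1 mM MgCl2, 1 mM β-ME, 1.5 mM GTP, pH 6.7, 4% DMSO, with a no-ligand control. Samples were preincubated 30 min at 20 °C and 10 min on ice, then warmed from 4 °C to 37 °C.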

Test [3] is described as follows: Inhibition of calf brain tubulin polymerization after 20 mins. Further details: species or system Bos taurus. Put shortly:
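Microtubule protein was purified from calf brain by two cycles of temperature-dependent assembly/disassembly. Assay mix: 1.0 mg/mL MTP in 0.1 M MES, 1 mM EGTA, 1 mM MgCl2, 1 mM β-ME, 1.5 mM GTP, pH 6.7, 4% DMSO, with a no-ligand control. Samples were preincubated 30 min at 20 °C, chilled 10 min on ice, then assembled by a shift from 4 °C to 37 °C and followed by turbidity. IC50 at 20 min came from exponential fits of TPI% versus concentration, with ≥2 independent experiments on different MTP preparations.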

Test [4] is filed under the species Bos taurus. Put plainly: Inhibition of calf brain tubulin polymerization at 40 uM after 20 mins. In a few lines:
as §1

Consider `COc1ccc(/C(=N\OC(C)=O)c2ccc3c(ccn3C)c2)c(OC)c1OC`, for which the inhibition in the test filed under Bos taurus [1] is 20%. The IC50 was 1000 nM with HeLa, 580 nM in the test with HL-60, > 10 µM in the test on A549 and 1500 nM in the test with HT-29.
Consider `COc1ccc(C(=O)c2cc(OC)c(OC)c(OC)c2)cc1O` [PHENSTATIN], for which the inhibition in the test filed under Bos taurus [2] was 97%. In addition, the half-inhibitory concentration (IC50) in test [3] is 2.5 µM; in the test on HL-60, 30 nM.
In the case of `COc1ccc(/C(=N\O)c2ccc3c(ccn3C)c2)c(OC)c1OC`, the inhibition in the test filed under Bos taurus [1] worked out at 82%. For the same molecule, the IC50 in test [3] is 9 µM; in the test with HeLa, 76 nM; with A549 it was 1 µM; with HT-29, 270 nM.
As for `CCn1ccc2cc(/C(=N/N)c3ccc(OC)c(OC)c3OC)ccc21`, in the test filed under Bos taurus [2], the inhibition stood at 12%. For the same molecule, the 50% inhibitory concentration (IC50) was 2000 nM in the test with HL-60, > 10 µM in the test on A549 and > 10000 nM with HT-29.
On to `CCn1ccc2cc(/C(=N/NC(C)=O)c3ccc(OC)c(OC)c3OC)ccc21`, for which the inhibition in the test listed under Bos taurus [2] was 5%.
On to `CCn1ccc2cc(C(O)c3ccc(OC)c(OC)c3OC)ccc21` (configuration not stated), for which the inhibition in the test listed under Bos taurus [2] was -0%. Also, the half-inhibitory concentration (IC50) in the test with HeLa is < 1000 nM; in the test with HL-60 it was > 10000 nM; in the test on A549 it was > 10 µM; in the test on HT-29, > 10000 nM.
In the test filed under Bos taurus [2], `COc1ccc(C(=O)c2ccc(OC)c(OC)c2OC)cc1O` had an inhibition of 19%.
Take `COc1ccc(/C=C\c2cc(OC)c(OC)c(OC)c2)cc1O` [COMBRETASTATIN A4]: in test [3], the concentration for half-maximal inhibition (IC50) worked out at 3 µM.
As for `CCn1ccc2cc(/C(=N/O)c3ccc(OC)c(OC)c3OC)ccc21`, the inhibition in the test listed under Bos taurus [1] came out at 52%. Also, the half-inhibitory concentration (IC50) in test [3] was 43.1 µM; in the test with HeLa it was 2000 nM; with HL-60, 2000 nM; with A549, > 10 µM; in the test with HT-29, 2000 nM.
In the test listed under Bos taurus [2], `COc1ccc(/C(=N\N)c2ccc3c(ccn3C)c2)c(OC)c1OC` gave an inhibition of 25%. Moreover, the IC50 in the test on HeLa is 2000 nM; with HL-60, 2000 nM; in the test on A549 it was > 10 µM; with HT-29, 2000 nM.
In the test filed under Bos taurus [2], `COc1ccc(C(=O)c2ccc3c(ccn3C)c2)c(OC)c1OC` registered an inhibition of 98%. For the same molecule, the IC50 in test [3] is 0.4 µM; in the test with HeLa, 17 nM; in the test with A549, 0.51 µM; in the test on HT-29, 21 nM.
On to `COc1ccc(C(O)c2ccc3c(ccn3C)c2)c(OC)c1OC` (configuration not stated), for which the inhibition in the test filed under Bos taurus [2] was found to be 9%. Also, the IC50 is 2400 nM in the test with HeLa and > 10 µM in the test on A549.
The molecule `CCn1ccc2cc(/C(=N\NC)c3ccc(OC)c(OC)c3OC)ccc21` registered an inhibition in the test listed under Bos taurus [1] of 17%. Besides, the IC50 in the test with HeLa came to 290 nM; with A549, 1.9 µM; with HT-29, 1200 nM.
`CN/N=C(/c1ccc2c(ccn2C)c1)c1ccc(OC)c(OC)c1OC`: in the test listed under Bos taurus [2], the inhibition is -0%. The half-maximal inhibitory concentration (IC50) with HeLa was 1000 nM; with HL-60, 1000 nM; in the test with A549, > 10 µM; with HT-29, 2000 nM.
`CCn1ccc2cc(C(=O)c3ccc(OC)c(OC)c3OC)ccc21` gave an inhibition in the test listed under Bos taurus [2] of 47%. For the same molecule, the IC50 in test [3] is 5.6 µM; in the test on HeLa it was 420 nM; in the test with HL-60, 5000 nM; in the test with A549 it was > 10 µM; in the test on HT-29, 2000 nM.
The molecule `COc1ccc(/C(=N\NC(C)=O)c2ccc3c(ccn3C)c2)c(OC)c1OC` came in with an inhibition in the test listed under Bos taurus [2] of 22%. Also, the 50% inhibitory concentration (IC50) with HeLa was 1000 nM; in the test on HL-60, 2000 nM; in the test on A549, > 10 µM; with HT-29 it was 2000 nM.
In turn, `COc1cc(C(=O)c2ccc3c(ccn3C)c2)cc(OC)c1OC` had an inhibition in the test filed under Bos taurus [4] of 98%. Moreover, in test [3], the IC50 is 6.9 µM.
Molecule `CCn1ccc2cc(/C(=N/OC(C)=O)c3ccc(OC)c(OC)c3OC)ccc21` showed an inhibition in the test listed under Bos taurus [2] of 29%.
